Results on 17 molecules are retold here after ChEMBL document CHEMBL3351360, “Design and Synthesis of Orally Bioavailable Benzimidazole Reverse Amides as Pan RAF Kinase Inhibitors” (ACS Med Chem Lett, 2014).

For data set [1], the target named is Serine/threonine-protein kinase B-raf (Homo sapiens, UniProt P15056, V600E). In words: Inhibition of BRAF V600E mutant (unknown origin).
For data set [2], the target named is Serine/threonine-protein kinase B-raf (Homo sapiens, UniProt P15056). In words: Inhibition of BRAF (unknown origin)-mediated ERK phosphorylation by cell-based assay.
Another data set concerns the target Cytochrome P450 3A4 (Homo sapiens, UniProt P08684). Put plainly: Inhibition of CYP3A4 (unknown origin). The class given is ADME.
For data set [3], the target named is Platelet-derived growth factor receptor (Homo sapiens, UniProt P09619+P16234). In words: Inhibition of PDGFR (unknown origin). The class given is protein-complex assay.
Data set [4] concerns the target Macrophage colony-stimulating factor 1 receptor (Homo sapiens, UniProt P07333). Put plainly: Inhibition of CSF1R kinase (unknown origin).
The next data set has as its system Rattus norvegicus. In words: Volume of distribution in rat at 10 mg/kg, po as single dose. The class given is ADME, organism-based. Also noted: dose 10 mg/kg, route oral. As to conditions: in vivo. The procedure, abridged:
(§1)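 Rats received a single oral dose of 10 mg/kg. Clearance, volume of distribution, half-life and oral bioavailability were derived from the plasma PK profile.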

The subject of data set [5] is HT-29. In words: Inhibition of ERK phosphorylation in human HT-29 cells harboring B-RAF V600E mutant xenografted in nude mouse at 30 to 100 mg/kg/day for 16 days measured 4 to 24 hrs post final dose by Western blot analysis relative to control. The class given is functional, organism-based. As to conditions: TDE = time-dependent effect. The method in brief:
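HT29 (BRAF V600E) subcutaneous xenografts in nude mice were dosed orally once daily in 5 mM citrate vehicle at 30 or 100 mg/kg. Tumors were harvested 4 and 24 h after the final dose. Lysates were analysed by Western blot for pERK and total ERK.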
On the technique in general: In xenograft studies the graft and the host belong to different species.

Data set [6] in a line: Oral bioavailability in rat at 10 mg/kg as single dose. The following applies: in vivo. The class given is ADME, organism-based. The procedure, abridged:
as §1

In data set [7] the target is Vascular endothelial growth factor receptor (Homo sapiens, UniProt P17948+P35916+P35968). In words: Inhibition of VEGFR (unknown origin). The class given is protein assay.
Data set [8] deals with HT-29. Put plainly: Antitumor activity against human HT-29 cells harboring B-RAF V600E mutant xenografted in nude mouse assessed as tumor growth inhibition at 30 mg/kg/day […] relative to control. The class given is functional. The procedure, abridged: (§2)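 Nude mice received subcutaneous HT29 (BRAF V600E) colorectal cells at 3×10^6 cells/mouse, and tumors were established over 10 days. Mice were then randomized into 4 groups and dosed orally once daily with vehicle (5 mM citrate) or compound at 10, 30 or 100 mg/kg for 17 days. Tumor growth is given as ΔT/ΔC, and body weight was monitored.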

A short description of data set [9]: Half life in rat at 10 mg/kg, po as single dose. The class given is ADME, organism-based. Also noted: dose 10 mg/kg, route oral. The following applies: in vivo. The method in brief: as §1
Data set [10] concerns Mus musculus. Put plainly: Toxicity in human HT-29 cells harboring B-RAF V600E mutant xenografted nude mouse assessed as body weight loss at 30 mg/kg/day […] relative to control. The class given is organism-based. As to conditions: in vivo. The method in brief:
as §2

Data set [11] has as its system Mus musculus. Put plainly: Toxicity in human HT-29 cells harboring B-RAF V600E mutant xenografted nude mouse assessed as body weight loss at 10 mg/kg/day for […] relative to control. The class given is organism-based. The following applies: in vivo. The procedure, abridged: as §2
Data set [12] deals with Voltage-gated inwardly rectifying potassium channel KCNH2 (Homo sapiens, UniProt Q12809). Put plainly: Inhibition of human ERG.
In data set [13] the target is Mast/stem cell growth factor receptor Kit (Homo sapiens, UniProt P10721). In words: Inhibition of c-Kit (unknown origin).
Data set [14] is described as follows: Clearance in rat at 10 mg/kg, po as single dose. The class given is ADME, organism-based. Also noted: dose 10 mg/kg, route oral. As to conditions: in vivo. The method in brief: as §1
Data set [15] deals with HT-29. In words: Antitumor activity against human HT-29 cells harboring B-RAF V600E mutant xenografted in nude mouse assessed as tumor growth inhibition at 10 mg/kg/day for […] relative to control. The class given is functional. The procedure, abridged: as §2
The test system of data set [16] is Mus musculus. Put plainly: Toxicity in human HT-29 cells harboring B-RAF V600E mutant xenografted nude mouse assessed as body weight loss at 100 mg/kg/day […] relative to control. The class given is organism-based. As to conditions: in vivo. The method in brief: as §2
Data set [17] in a line: Stability in mouse plasma assessed as compound remaining at 1 uM at 37 degC after 45 mins. The class given is ADME, cell-free. As to conditions: read-out: Stability.
For data set [18], the target named is Tyrosine-protein kinase Lck (Homo sapiens, UniProt P06239). In words: Inhibition of LCK (unknown origin).
Data set [19] relates to HT-29. In words: Antitumor activity against human HT-29 cells harboring B-RAF V600E mutant xenografted in nude mouse assessed as tumor growth inhibition at 100 mg/kg/day […] relative to control. The class given is functional. The procedure, abridged:
as §2

Data set [20] deals with Proto-oncogene tyrosine-protein kinase Src (Homo sapiens) (UniProt P12931). In words: Inhibition of SRC (unknown origin).
Data set [21] is described as follows: Solubility of the compound at pH 7. The class given is physicochemical. The following applies: buffer.

pEC50, pIC50: −log10 of the molar value. In brackets after ≈: the same amount, converted by molar mass. Activity calls are given as the source filed them. The rule behind the calls is not given here.

Sequence of Serine/threonine-protein kinase B-raf (Homo sapiens, UniProt P15056, V600E) (P15056 2-766 V600E limits assumed): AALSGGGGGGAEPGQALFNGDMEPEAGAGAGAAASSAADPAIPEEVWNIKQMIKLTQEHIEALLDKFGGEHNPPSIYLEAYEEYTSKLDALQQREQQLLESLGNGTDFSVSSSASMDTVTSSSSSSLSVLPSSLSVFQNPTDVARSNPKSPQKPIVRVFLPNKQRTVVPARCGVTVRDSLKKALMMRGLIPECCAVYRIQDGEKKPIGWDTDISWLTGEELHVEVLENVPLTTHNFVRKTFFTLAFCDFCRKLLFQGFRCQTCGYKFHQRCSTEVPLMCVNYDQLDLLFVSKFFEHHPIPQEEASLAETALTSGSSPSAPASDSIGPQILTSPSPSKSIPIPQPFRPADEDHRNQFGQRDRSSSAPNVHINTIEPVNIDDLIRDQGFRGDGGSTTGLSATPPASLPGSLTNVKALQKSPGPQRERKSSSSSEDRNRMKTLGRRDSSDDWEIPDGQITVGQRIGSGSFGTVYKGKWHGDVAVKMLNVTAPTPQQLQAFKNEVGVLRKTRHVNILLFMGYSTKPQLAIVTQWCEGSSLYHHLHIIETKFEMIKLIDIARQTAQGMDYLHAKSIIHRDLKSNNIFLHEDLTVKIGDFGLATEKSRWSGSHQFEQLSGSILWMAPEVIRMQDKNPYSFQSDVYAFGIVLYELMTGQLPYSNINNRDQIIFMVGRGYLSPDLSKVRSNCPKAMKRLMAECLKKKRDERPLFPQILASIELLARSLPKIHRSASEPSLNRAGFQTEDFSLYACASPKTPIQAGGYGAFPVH
Sequence of Serine/threonine-protein kinase B-raf (Homo sapiens, UniProt P15056) (P15056 whole entry): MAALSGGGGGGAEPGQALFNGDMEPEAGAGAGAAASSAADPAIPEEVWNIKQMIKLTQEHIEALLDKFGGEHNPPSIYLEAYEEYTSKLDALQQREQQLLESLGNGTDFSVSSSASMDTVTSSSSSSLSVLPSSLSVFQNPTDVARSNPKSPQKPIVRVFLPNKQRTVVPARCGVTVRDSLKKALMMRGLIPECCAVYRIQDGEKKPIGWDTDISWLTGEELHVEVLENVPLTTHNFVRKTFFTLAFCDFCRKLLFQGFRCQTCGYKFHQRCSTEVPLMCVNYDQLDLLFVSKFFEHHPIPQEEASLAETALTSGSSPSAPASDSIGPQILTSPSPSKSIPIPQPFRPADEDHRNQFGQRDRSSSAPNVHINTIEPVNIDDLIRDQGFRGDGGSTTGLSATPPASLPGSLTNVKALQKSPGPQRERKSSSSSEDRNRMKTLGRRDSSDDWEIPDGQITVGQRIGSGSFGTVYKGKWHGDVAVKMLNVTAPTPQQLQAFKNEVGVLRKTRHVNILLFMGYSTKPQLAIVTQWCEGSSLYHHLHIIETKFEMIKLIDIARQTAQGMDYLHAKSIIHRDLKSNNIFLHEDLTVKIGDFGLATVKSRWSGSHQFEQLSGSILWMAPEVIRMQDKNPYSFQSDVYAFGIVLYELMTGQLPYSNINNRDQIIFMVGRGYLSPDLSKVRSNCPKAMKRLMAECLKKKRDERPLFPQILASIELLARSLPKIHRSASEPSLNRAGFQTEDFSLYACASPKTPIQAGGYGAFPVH
Sequence of Cytochrome P450 3A4 (P08684 whole entry): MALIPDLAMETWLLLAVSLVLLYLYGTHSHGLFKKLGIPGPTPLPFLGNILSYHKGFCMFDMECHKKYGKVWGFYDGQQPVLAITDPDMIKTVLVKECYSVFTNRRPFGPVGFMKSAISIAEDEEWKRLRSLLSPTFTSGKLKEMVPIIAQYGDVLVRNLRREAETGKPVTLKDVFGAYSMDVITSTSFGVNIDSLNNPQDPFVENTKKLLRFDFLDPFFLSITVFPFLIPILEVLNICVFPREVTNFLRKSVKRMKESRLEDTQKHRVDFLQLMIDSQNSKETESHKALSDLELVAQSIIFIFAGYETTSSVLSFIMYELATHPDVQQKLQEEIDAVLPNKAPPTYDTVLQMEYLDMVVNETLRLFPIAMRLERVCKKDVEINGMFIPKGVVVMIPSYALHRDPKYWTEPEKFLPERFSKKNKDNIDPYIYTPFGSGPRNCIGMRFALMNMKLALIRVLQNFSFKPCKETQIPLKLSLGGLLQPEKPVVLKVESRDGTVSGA
Sequence of Voltage-gated inwardly rectifying potassium channel KCNH2 (Q12809 whole entry): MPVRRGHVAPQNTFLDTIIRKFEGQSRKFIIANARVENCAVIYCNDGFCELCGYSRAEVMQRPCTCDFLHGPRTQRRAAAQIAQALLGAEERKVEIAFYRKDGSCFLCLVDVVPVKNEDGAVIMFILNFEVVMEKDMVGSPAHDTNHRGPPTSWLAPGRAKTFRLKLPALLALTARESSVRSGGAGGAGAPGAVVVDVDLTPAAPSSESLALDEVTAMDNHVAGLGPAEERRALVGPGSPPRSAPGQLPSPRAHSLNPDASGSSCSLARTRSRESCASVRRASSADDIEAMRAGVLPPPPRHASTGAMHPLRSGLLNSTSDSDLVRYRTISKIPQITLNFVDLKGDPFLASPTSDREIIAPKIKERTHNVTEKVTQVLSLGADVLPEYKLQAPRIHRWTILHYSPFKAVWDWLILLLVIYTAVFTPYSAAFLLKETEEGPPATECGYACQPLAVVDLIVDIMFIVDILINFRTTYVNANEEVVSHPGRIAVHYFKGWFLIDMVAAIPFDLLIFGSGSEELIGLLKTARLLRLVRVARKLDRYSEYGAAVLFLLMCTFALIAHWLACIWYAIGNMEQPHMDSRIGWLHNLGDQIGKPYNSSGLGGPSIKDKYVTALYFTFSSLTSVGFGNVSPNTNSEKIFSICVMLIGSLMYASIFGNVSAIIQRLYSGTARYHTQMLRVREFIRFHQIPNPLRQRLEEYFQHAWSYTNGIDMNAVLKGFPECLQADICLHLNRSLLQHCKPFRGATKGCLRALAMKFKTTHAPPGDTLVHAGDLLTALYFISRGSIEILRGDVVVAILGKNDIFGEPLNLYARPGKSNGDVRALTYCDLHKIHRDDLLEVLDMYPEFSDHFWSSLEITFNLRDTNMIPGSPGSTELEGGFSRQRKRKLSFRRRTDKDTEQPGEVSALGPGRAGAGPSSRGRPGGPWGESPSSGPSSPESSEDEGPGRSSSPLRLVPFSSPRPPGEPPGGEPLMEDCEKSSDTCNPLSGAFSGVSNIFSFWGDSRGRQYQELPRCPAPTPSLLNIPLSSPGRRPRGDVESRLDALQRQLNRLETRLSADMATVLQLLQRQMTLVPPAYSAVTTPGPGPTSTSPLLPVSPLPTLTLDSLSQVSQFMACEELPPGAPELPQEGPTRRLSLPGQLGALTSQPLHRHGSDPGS
Sequence of Proto-oncogene tyrosine-protein kinase Src (Homo sapiens) (P12931 2-536 limits assumed): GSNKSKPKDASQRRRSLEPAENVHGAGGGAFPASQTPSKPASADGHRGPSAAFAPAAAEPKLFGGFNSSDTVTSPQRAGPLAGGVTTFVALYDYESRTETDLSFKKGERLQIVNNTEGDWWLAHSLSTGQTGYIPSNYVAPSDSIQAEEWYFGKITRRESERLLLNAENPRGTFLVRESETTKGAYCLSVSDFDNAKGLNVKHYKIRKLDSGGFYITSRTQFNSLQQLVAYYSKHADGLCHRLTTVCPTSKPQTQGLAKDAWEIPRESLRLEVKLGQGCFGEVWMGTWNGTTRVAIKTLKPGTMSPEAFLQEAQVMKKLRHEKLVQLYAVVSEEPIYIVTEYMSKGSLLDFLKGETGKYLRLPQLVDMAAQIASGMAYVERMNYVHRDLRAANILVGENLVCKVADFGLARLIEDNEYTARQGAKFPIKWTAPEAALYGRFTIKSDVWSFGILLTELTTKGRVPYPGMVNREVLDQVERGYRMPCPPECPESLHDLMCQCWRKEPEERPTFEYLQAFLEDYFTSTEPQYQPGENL
Sequence of Mast/stem cell growth factor receptor Kit (P10721 whole entry): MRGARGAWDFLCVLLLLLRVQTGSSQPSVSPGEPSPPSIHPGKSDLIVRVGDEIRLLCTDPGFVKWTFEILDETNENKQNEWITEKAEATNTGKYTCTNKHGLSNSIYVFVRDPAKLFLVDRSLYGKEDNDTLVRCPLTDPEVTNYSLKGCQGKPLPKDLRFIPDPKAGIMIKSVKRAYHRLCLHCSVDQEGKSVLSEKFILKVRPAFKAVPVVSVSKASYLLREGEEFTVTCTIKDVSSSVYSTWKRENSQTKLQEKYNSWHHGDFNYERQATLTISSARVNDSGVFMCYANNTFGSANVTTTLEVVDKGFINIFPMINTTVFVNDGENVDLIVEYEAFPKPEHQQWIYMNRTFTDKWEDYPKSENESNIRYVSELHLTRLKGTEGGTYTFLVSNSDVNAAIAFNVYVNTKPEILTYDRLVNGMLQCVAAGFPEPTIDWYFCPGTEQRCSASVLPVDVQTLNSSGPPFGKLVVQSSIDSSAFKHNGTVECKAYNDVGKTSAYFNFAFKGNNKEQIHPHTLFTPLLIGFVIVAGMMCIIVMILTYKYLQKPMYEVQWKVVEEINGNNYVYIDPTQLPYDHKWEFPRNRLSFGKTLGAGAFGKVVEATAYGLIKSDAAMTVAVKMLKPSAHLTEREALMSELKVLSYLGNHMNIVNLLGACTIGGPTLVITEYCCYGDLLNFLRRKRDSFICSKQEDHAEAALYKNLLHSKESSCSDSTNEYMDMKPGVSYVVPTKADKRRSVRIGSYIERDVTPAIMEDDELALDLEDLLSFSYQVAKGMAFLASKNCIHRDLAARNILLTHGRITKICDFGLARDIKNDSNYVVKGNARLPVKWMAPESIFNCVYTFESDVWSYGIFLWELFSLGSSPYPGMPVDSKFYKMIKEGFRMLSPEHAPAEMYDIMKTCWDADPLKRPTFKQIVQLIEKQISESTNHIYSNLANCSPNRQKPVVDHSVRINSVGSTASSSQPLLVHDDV

As a reminder, the pIC50 is the negative decadic logarithm of the IC50, by convention in mol/L. Lower therefore signals a high IC50. As a reminder, the pEC50 is the negative decadic logarithm of the EC50, by convention in mol/L. A lower pEC50 goes with a large EC50. With `CC(=O)Nc1cc(Oc2ccc3c(c2)nc(Nc2ccc(OC(F)(F)F)cc2)n3C)ccn1`, in data set [1], the pIC50 was 9.00. Further, the pEC50 in [2] is 7.00.
The matching figures for `Cn1c(Nc2cccc(C(C)(C)C)c2)nc2cc(Oc3ccnc(NC(=O)C4CCNCC4)c3)ccc21`: 8.15 and 7.00.
Turning to `CC(C)N1CCN(CC(=O)Nc2cc(Oc3ccc4c(c3)nc(Nc3cc(C(F)(F)F)ccc3F)n4C)ccn2)CC1`, on Cytochrome P450 3A4, the INH came to 14 µM. Further, the pIC50 in data set [1] was 8.22. Further, the pEC50 in data set [2] is 7.00.
`CC(=O)Nc1cc(Oc2ccc3c(c2)nc(Nc2ccc(C(C)(C)C)cc2)n3C)ccn1`: the pIC50 in data set [1] is 8.05. In data set [2], the pEC50 is 7.30.
On to `CN1CCC(C(=O)Nc2cc(Oc3ccc4c(c3)nc(Nc3cccc(C(C)(C)C)c3)n4C)ccn2)CC1`, for which the pIC50 in [1] is 8.00. In addition, the pEC50 in data set [2] is 7.00.
The term bioavailability denotes dose-corrected exposure relative to a reference, in per cent. Broadly, the IC50 is the concentration that inhibits the measured activity by half. Low values mean inhibition by little substance, high ones a need for much substance. One may read the T/C as the result in the treated group divided by that in the control group, in per cent. The half-life is the time in which the quantity being followed falls by half. A higher half-life goes with slow loss. By CL/F is commonly meant the apparent clearance, not corrected for the fraction that reaches the circulation. As for `CCN1CCN(CC(=O)Nc2cc(Oc3ccc4c(c3)nc(Nc3cc(C(F)(F)F)ccc3F)n4C)ccn2)CC1`, the pIC50 in data set [3] was > 8.00; in data set [4], > 8.00; in data set [13], > 8.00; in [1], 8.22; in data set [18], 6.62. This molecule also returned a Vd with Rattus norvegicus of 12.737 L/kg. Also, the INH on Cytochrome P450 3A4 is > 25 µM; in data set [12] it was 2.3 µM. Besides, the inhibition entry in the data set on HT-29 [5] was “tde”. In data set [6], this molecule showed a bioavailability of 40%. Further, in [7], the IC50 was < 10 nM. The T/C in the data set on HT-29 [8] amounted to 72%; in the data set with HT-29 [15], 52%; in the data set with HT-29 [19], 75%. This molecule gave a half-life in data set [9] of 5.67 h. Further, the Activity entry in the data set on Mus musculus [10] was “Non-toxic”; in the data set on Mus musculus [11], “Non-toxic”; with Mus musculus [16], 13%. The same molecule had a CL/F in [14] of 32 mL/min/kg. This molecule had a pEC50 in data set [2] of 7.00. For the same molecule, the remaining at 0.75 h, 1 µM in [17] is 1%. For the same molecule, in data set [20], the inhibition entry is “inactive”.
In data set [1], `CCc1ccc(Nc2nc3cc(Oc4ccnc(NC(C)=O)c4)ccc3n2C)cc1` showed a pIC50 of 9.00. Besides, in [2], the pEC50 is 7.10.
`CC(=O)Nc1cc(Oc2ccc3c(c2)nc(Nc2cccc(C(F)(F)F)c2)n3C)ccn1` had a pIC50 in data set [1] of 8.52. Moreover, in data set [2], the pEC50 was 6.40.
As for `CC(=O)Nc1cc(Oc2ccc3c(c2)nc(Nc2ccc(C(C)C)cc2)n3C)ccn1`, in data set [1], the pIC50 was 8.40. The pEC50 in [2] is 7.05.
With `CC(=O)Nc1cc(Oc2ccc3c(c2)nc(Nc2cccc(OC(F)(F)F)c2)n3C)ccn1`, the pIC50 in data set [1] is 9.40. This molecule also gave a pEC50 in data set [2] of 7.00.
`CC(=O)Nc1cc(Oc2ccc3c(c2)nc(Nc2cccc(C(C)(C)C)c2)n3C)ccn1` had a pIC50 in data set [1] of 8.52. Besides, in [2], the pEC50 is 7.40.
`CC(C)N1CCC(C(=O)Nc2cc(Oc3ccc4c(c3)nc(Nc3cc(C(F)(F)F)ccc3F)n4C)ccn2)CC1`: the bioavailability in data set [6] is 54%. The CL/F in data set [14] came out at 49 mL/min/kg. The same molecule had a pIC50 in data set [1] of 8.70. The molecule also gave a pEC50 in [2] of 7.00.
A word on the solubility: it is how much of the substance goes into solution per volume. Higher therefore signals much dissolved substance. Regarding `CC(C)N1CCC(C(=O)Nc2cc(Oc3ccc4c(c3)nc(Nc3cccc(C(C)(C)C)c3)n4C)ccn2)CC1`, the Vd in the data set on Rattus norvegicus amounted to 17.784 L/kg. Besides, the INH on Cytochrome P450 3A4 was determined as 3 µM. In data set [6], this molecule yielded a bioavailability of 15%. Further, the concentration in solution in [21] (solubility) came to 581 µg/mL (≈ 1070 µM). Also, the half-life in data set [9] was 4.18 h. In data set [14], the CL/F is 90 mL/min/kg. This molecule also gave a pIC50 in data set [1] of 7.70. In addition, in [2], the pEC50 was 7.00.
As for `CC(=O)Nc1cc(Oc2ccc3c(c2)nc(Nc2cccc(C(C)C)c2)n3C)ccn1`, the negative logarithm of the IC50 (pIC50) in data set [1] is > 9.40. In addition, in [2], the pEC50 was 7.30.
For the molecule `CC(=O)Nc1cc(Oc2ccc3c(c2)nc(Nc2ccc(C(F)(F)F)cc2)n3C)ccn1`, the pIC50 in [1] was 8.40. The molecule further had a pEC50 in [2] of 7.30. In addition, in data set [17], the remaining at 0.75 h, 1 µM came out at 100%.
With `CC(=O)Nc1cc(Oc2ccc3c(c2)nc(Nc2cc(C(F)(F)F)ccc2F)n3C)ccn1`, in data set [1], the pIC50 is 9.00. In data set [2], this molecule showed a pEC50 of 7.05.
`CCc1cccc(Nc2nc3cc(Oc4ccnc(NC(C)=O)c4)ccc3n2C)c1`: in data set [1], the pIC50 is > 9.40. The same molecule showed a pEC50 in [2] of 7.00.
